# A selection: hits, their analogues and other compounds. The true share with any hit is near 1.6%.
# C8 TRAIL sens – viability loss with TRAIL in NB7+C8 cells, primary screen, TRAIL sensitizer project, cell-based, ATPlite luminescence. inhibition (viability loss, TRAIL sensitization), % at 10 µM. hit rate 1% among 360,000. AID 624354, 2012;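 active = compounds causing at least 50% loss of cell viability in the single-dose screen, relative to plate controls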
# PPC-1+TRAIL kill – compounds killing PPC-1 cancer cells with TRAIL present, primary screen, TRAIL potentiator project, ATPLite luminescence, uHTS | PPC-1 cells + TRAIL, ATPLite viability luminescence | cell killing (% activity), % at 4 µM or 5 µM | hit rate 0.41% among 220,000;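 active = cell killing above 50% in the first pass at 4 µM, then a duplicate retest at 5 µM averaging 50% or more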;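 note: plate controls were cells with TRAIL plus DMSO for no effect and medium-only wells lacking cells for full effect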
# FLuc stim CS – FLuc activators, initial screening, artefact control for FLuc-dependent activation tests, biochemical, ATPlite luminescence | ATPlite luciferase biochemical, 10 min; 0 = ATP-free wells, 1 = DMSO control | activation factor at 10 µM | 200,000 tested, under 10 active | Luciferin 4-monooxygenase (Photinus pyralis), P08659;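 active = luciferase activation factor, scaled between plate controls, of at least 2 with compound at 10 µM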
# Target sequence (P08659 whole entry, looked up): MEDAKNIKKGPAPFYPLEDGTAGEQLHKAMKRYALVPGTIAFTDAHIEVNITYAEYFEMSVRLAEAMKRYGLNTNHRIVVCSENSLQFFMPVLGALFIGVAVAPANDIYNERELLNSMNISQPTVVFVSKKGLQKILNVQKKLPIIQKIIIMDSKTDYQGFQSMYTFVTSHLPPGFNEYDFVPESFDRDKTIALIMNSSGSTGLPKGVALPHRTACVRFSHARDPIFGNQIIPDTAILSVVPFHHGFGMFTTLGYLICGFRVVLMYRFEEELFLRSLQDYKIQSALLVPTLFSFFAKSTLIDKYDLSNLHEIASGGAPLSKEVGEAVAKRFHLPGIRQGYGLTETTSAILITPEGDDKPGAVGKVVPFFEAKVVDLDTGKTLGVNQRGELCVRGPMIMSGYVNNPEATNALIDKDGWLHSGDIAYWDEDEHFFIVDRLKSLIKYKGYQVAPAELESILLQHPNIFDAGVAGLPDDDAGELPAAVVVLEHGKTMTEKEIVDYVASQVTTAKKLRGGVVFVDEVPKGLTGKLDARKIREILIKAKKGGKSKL
#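 Assay system: Luciferase/luciferin detection reagent, cell-free biochemical luciferase assay / Read-out: luciferase activation / Benchmarks: No-ATP low control, compound-free enzyme-plus-ATP high control / Medium: PBS buffer for ATP / Detection: luminescence measurement of luciferase light output / Schedule: 10 min at ambient temperature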
# FLuc inhib CS – firefly luciferase enzyme inhibitors, primary screen, artefact control for luciferase-based inhibitor screens, biochemical, luminescence, ATPLite; AID 1006, 2008; Luciferin 4-monooxygenase (Photinus pyralis), P08659; hit rate 1.5% among 200,000; inhibition, % at 10 µM; 10 min;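 active = inhibition above about 50% when tested at 10 µM, limit read from the data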
# Platelet DG rel – inhibitors of platelet dense granule secretion, primary screen, cell-based, MLPCN, human platelets; hit rate 0.22% among 300,000; inhibition, %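 (compounds screened at 7.5 µM in platelet-rich plasma)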; AID 1663, 2009; human platelet-rich plasma, SFLLRN dense granule ATP release, luminescence;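 active = mean replicate score, as percent of positive control, at or above 50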
# Numbers without * were called inactive; · = no result given.
SMILES,C8 TRAIL sens,PPC-1+TRAIL kill,FLuc stim CS,FLuc inhib CS,Platelet DG rel
Cc1cccc(CSc2ncccc2C(=O)O)c1,3.3,54.4*,1,-2.4,21.8
Cc1ccc(CSc2nnc(-c3cccnc3)o2)cc1,54.1*,-8.3,1.1,-6.8,-3.3
CCOC(=O)Cc1csc(NC(=S)NC(=O)c2ccccc2)n1,34.9,-2.8,0.7,34.5,3.3
O=C(NC1CCCC1)N[C@@H]1CC[C@@H](CC(=O)N2CCOCC2)O[C@@H]1CO,-25.2,·,·,·,·
Cc1nn(-c2ccccc2)c(Cl)c1/C=N/Nc1ccc(Cl)c(C(=O)O)c1,49.9,51.8*,0.1,86.7*,8.5
CN(/N=C/c1ccncc1)c1cnc2ccccc2n1,33.9,37.2,0.4,56.4*,4.5
CC(=O)NC(c1ccc(Cl)cc1)c1ccc2cccnc2c1O (stereo not drawn),22.9,·,·,·,·
COc1ccc(C2=Nc3ccccc3N(C(=O)c3ccc(C)cc3)C2C(=O)Nc2c(C)cccc2C)cc1 (stereo not drawn),8.4,·,·,·,·
CC1N/C(=C\C(=O)c2ccccc2)N(O)C1(C)C (stereo not drawn),24.4,10.6,0.4,63.3*,-5.9
O=C(/C=C\c1ccc2c(c1)OCO2)Nc1nnc(SCC(=O)OCc2ccccc2)s1,·,12.5,1,-0.4,-6.6
COc1cccc(CN(C)C(=O)c2cccc(S(=O)(=O)Nc3cccc(C)c3)c2)c1OC,10.9,·,·,·,·
CCOC(=O)N1CCN(C(=O)CSc2nnc(-c3ccc(C(C)(C)C)cc3)o2)CC1,40.2,23.0,0.5,53.1*,5.5
Cc1cccc(CN2CCN(C3CN(Cc4cn(Cc5ccccc5)nn4)S(=O)(=O)C3)CC2)c1 (stereo not drawn),-3.5,·,·,·,·
O=C(Nc1ccc(Cl)c(Cl)c1)Nc1ccccc1C(=O)O,63.2*,14.4,0.3,66.7*,29.6
CSc1nc(/C=C2\C=Nc3ccccc32)c(O)n1C,7.4,23.4,0.6,35.7,69.6*
COC(=O)C[C@@H]1C=C[C@H](NC(=O)Nc2ccc(F)cc2)[C@@H](CO)O1,-11.7,·,·,·,·
CCOC(=O)c1noc2c1CCC2,14.6,·,·,·,·
COCC(C)NC(=O)C1CC(=O)N(CCc2ccc(F)cc2)C1 (stereo not drawn),-1.6,·,·,·,·
O=C(CCNC(=O)C1CCN(S(=O)(=O)c2ccccc2)CC1)NCc1ccc(Cl)c(Cl)c1,4.9,·,·,·,58.2*
COc1ccccc1-n1cc(-c2ccc(Cl)cc2)[nH]c1=O,-10.6,13.4,1.1,-5.3,104.8*
O=C(Nc1nc2ccccc2[nH]1)C1CCCO1 (stereo not drawn),-12.2,7.1,1,-3.5,6.7
COc1cccc(/C=C/C(=O)NNC(=O)c2ccco2)c1OC,62.9*,·,·,·,·
N/C(=N\OC(=O)CC1CCCCC1)c1ccccn1,6.1,21.2,0.2,81.4*,-0.8
Cc1ccc2nc3ccc(N4CCCCCCC4)nn3c(=O)c2c1,47.3,32.5,0.4,62.3*,-0.1
Cc1cc2c(cc1C)-n1nnnc1C(N(C)Cc1ccccc1)C(=O)N2 (stereo not drawn),24.8,·,·,·,·
SMILES,C8 TRAIL sens,PPC-1+TRAIL kill,FLuc stim CS,FLuc inhib CS,Platelet DG rel
CCOC(=O)N1CCN(CC(=O)N2CCC(C(N)=O)CC2)CC1,1.7,12.6,1,2.6,58.8*
CN(C)S(=O)(=O)Oc1cccc(C(=O)Nc2ccc(Cl)c(Cl)c2)c1,22.1,7.9,1,1.1,-1.9
CCc1nnc(NC(=O)CSc2ccc(-c3nc4ccc(C)cc4[nH]3)cn2)s1,53.7*,23.7,0.4,58.0*,-1.4
Cc1cc(NC(=O)CCN2C(=O)c3ccccc3C2=O)no1,-9.2,17.2,1,-2.9,4.6
Cc1cc(C(=O)COC(=O)c2ccc[nH]c2=O)c(C)n1-c1ccc(F)cc1,52.1*,45.0,0.2,79.1*,11.1
Cc1ccccc1NC(=O)N1C2CCC1CC(O)(c1cccnc1)C2 (stereo not drawn),2.2,-7.2,1,-3.1,-11.7
CSc1ccc(/C=N/Nc2cccc(C(=O)O)c2)cc1,9.4,-25.2,0.4,57.2*,·
NC(CCc1ccccc1)c1csc(NC(=O)Nc2ccccc2Oc2ccccc2)n1 (stereo not drawn),87.4*,·,·,·,·
CN1C(=O)/C(=C/c2ccc3c(c2)OCO3)N=C1c1ccccc1,-2.6,29.4,0.4,62.5*,28.8
CCOc1ccccc1OCC(=O)Nc1nc2ccccc2[nH]1,3.7,10.4,0.8,19.0,2.2
CCn1c(C)cc(/C=C2/SC(=O)N(C(C)C(=O)OC)C2=O)c1C (stereo not drawn),30.3,22.4,·,·,-2.7
CCNC(=O)C[C@@H]1CC[C@H]2[C@@H](COC[C@H](O)CN2C(=O)C2CC2)O1,-1.8,·,·,·,·
Cn1c(CCc2ccc(N)cc2)nc2ccccc21,24.5,17.9,0.5,54.6*,11.9
Cc1nn(C)c(C)c1/C=C/C(=O)c1cccs1,22.0,·,·,·,9.5
Cc1cc(C(=O)OCC(=O)NCc2ccco2)c(C)n1-c1ccc(F)cc1,-11.3,11.8,1,-1.5,-7.9
COC(=O)c1ccc2nc(NC(=O)C(C)C)sc2c1,25.3,31.4,0.4,60.4*,11.5
Fc1ccc(-n2nnc(-c3cccnc3Cl)n2)cc1,42.2,34.8,0.3,65.6*,3.6
Clc1ccc(OCc2cc(-c3ccccc3)no2)c(Cl)c1,43.7,25.6,0.5,51.4*,-4.4
O=C(Cn1cc(COc2ccc(Cl)c(Cl)c2)nn1)NS(=O)(=O)c1ccccc1OC(F)(F)F,2.2,·,·,·,·
CC(=O)OC[C@@H]1CN(Cc2ccccc2)C[C@H](n2cnc3c(Nc4ccccc4)ncnc32)O1,14.5,·,·,·,·
O=C(N/N=C/c1ccc2cccnc2c1)c1ccco1,61.2*,34.0,0.1,87.9*,9.9
CCOc1cc(/C=N\NC(=O)c2ccc(NC(=O)C(C)(C)C)cc2)ccc1OC(=O)c1cccc(C)c1,58.9*,12.8,1.1,-12.3,5.2
OC(c1ccc(F)cc1)c1nc(-c2ccc(F)c(Cl)c2)cs1 (stereo not drawn),-10.8,·,·,·,·
Cc1ccc(C(=O)Nc2cccc(C(=O)O)c2)cc1,·,38.3,0.4,62.1*,22.1
N/C(=N\OC(=O)CCC1CCCC1)c1cccnc1,2.7,-3.5,0.3,73.8*,3.9
COc1cc(SC)ccc1C(=O)NNC(=O)c1cc(C)oc1C,69.1*,·,·,·,57.7*
CCSC1=N/C(=C\c2ccc3c(c2)OCO3)C(=O)S1,-18.3,21.4,1,0.3,-2.0
CC(=O)Nc1ccc(NC2=CC(=O)c3ccccc3C2=O)cc1,24.0,·,·,·,3.4

# Bioassay records as filed in PubChem.
